ChEMBL document CHEMBL3244357, “Biologically oriented organic sulfur chemistry. 15. Organic disulfides and related substances. 41. Inhibition of the fungal pathogen Histoplasma capsulatum by some organic disulfides” (J Med Chem, 1977)
≈ marks a conversion by molar mass, not a printed value. Calls of active or inactive are those of the source. The calls are words filed in the database; no cut-off is given here.

Columns and labels:
Histoplasma capsulatum [1] = experiment: Antifungal activity against Histoplasma capsulatum 26 by agar dilution assay; format: functional
Procedure, shortened: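 In vitro MIC against H. capsulatum strain 26 by standard agar dilution. Amphotericin B was run as the standard in each test.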

Mus musculus [2] = experiment: Toxicity in ip dosed mouse; format: organism-based; details: in vivo
Histoplasma capsulatum [3] = experiment: Antifungal activity against Histoplasma capsulatum infected in x-irradiated mouse assessed as prolongation of lifetime at 25 mg/kg, sc bid administered on day 0, 1 and 2 post infection; format: functional; details: route subcutaneous
Procedure, shortened: (§1)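 Mice infected with H. capsulatum were dosed sc at 0 and 4 h postinfection on days 0, 1 and 2, six doses in total. Read-out was % extension of lifetime beyond untreated controls. Amphotericin B, dosed the same way, served as positive control.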

Histoplasma capsulatum [4] = experiment: Antifungal activity against Histoplasma capsulatum infected in x-irradiated mouse assessed as prolongation of lifetime at 13 mg/kg, sc bid administered on day 0, 1 and 2 post infection; format: functional; details: route subcutaneous; procedure, shortened: as §1
Histoplasma capsulatum [5] = experiment: Antifungal activity against Histoplasma capsulatum infected in x-irradiated mouse assessed as prolongation of lifetime at 6 mg/kg, sc bid administered on day 0, 1 and 2 post infection; format: functional; details: route subcutaneous; procedure, shortened: as §1
Mus musculus [6] = experiment: Toxicity in mouse at 50 mg/kg, sc bid; format: organism-based; design: dose 50 mg/kg, route subcutaneous; details: in vivo
Histoplasma capsulatum [7] = experiment: Antifungal activity against Histoplasma capsulatum infected in x-irradiated mouse assessed as prolongation of lifetime at 40 mg/kg, sc bid administered on day 0, 1 and 2 post infection; format: functional; details: route subcutaneous; procedure, shortened: as §1
Histoplasma capsulatum [8] = experiment: Antifungal activity against Histoplasma capsulatum infected in x-irradiated mouse assessed as prolongation of lifetime at 20 mg/kg, sc bid administered on day 0, 1 and 2 post infection; format: functional; details: route subcutaneous; procedure, shortened: as §1
Histoplasma capsulatum [9] = experiment: Antifungal activity against Histoplasma capsulatum infected in x-irradiated mouse assessed as prolongation of lifetime at 10 mg/kg, sc bid administered on day 0, 1 and 2 post infection; format: functional; details: route subcutaneous; procedure, shortened: as §1
Histoplasma capsulatum [10] = experiment: Antifungal activity against Histoplasma capsulatum infected in x-irradiated mouse assessed as prolongation of lifetime at 50 mg/kg, sc bid administered on day 0, 1 and 2 post infection; format: functional; details: route subcutaneous; procedure, shortened: as §1
Candida albicans [11] = experiment: Antifungal activity against Candida albicans by disk-plate assay; format: functional, organism-based
Candida albicans [12] = experiment: Antifungal activity against Candida albicans infected in mouse; format: functional, organism-based

## S=C1SSCCN1CCCCC1CCCCC1
Histoplasma capsulatum [1]
  MIC: 10 µg/mL (≈ 34.5 µM)
Mus musculus [2]
  Activity: 0.1 g/kg

## CCSSC(=S)N1CCOCC1
Histoplasma capsulatum [1]
  MIC: 10 µg/mL (≈ 44.8 µM)
Histoplasma capsulatum [3]
  Activity: 5%
Histoplasma capsulatum [4]
  Activity: 5%
Histoplasma capsulatum [5]
  Activity: 5%
Mus musculus [6]
  Activity: Toxic

## CC(C)(C)SSC(=S)N1CCOCC1
Histoplasma capsulatum [1]
  MIC: > 40 µg/mL
Histoplasma capsulatum [7]
  Activity: 11%
Histoplasma capsulatum [8]
  Activity: 5%
Histoplasma capsulatum [9]
  Activity: -4%

## O=C(O)c1ccccc1SSC(=S)N1CCOCC1
Histoplasma capsulatum [1]
  MIC: > 10 µg/mL
Histoplasma capsulatum [10]
  Activity: -7%
Histoplasma capsulatum [3]
  Activity: -5%
Histoplasma capsulatum [4]
  Activity: -2%
Mus musculus [2]
  Activity: 0.1 g/kg

## Cc1ccc(SSCC(=O)O)cc1
Histoplasma capsulatum [1]
  MIC: 20 µg/mL (≈ 93.3 µM)
Histoplasma capsulatum [10]
  Activity: 0%
Histoplasma capsulatum [3]
  Activity: -6%
Histoplasma capsulatum [4]
  Activity: 17%

## S=C(SSc1ccccc1)N1CCOCC1
Histoplasma capsulatum [1]
  MIC: 40 µg/mL (≈ 147 µM)
Histoplasma capsulatum [3]
  Activity: 9%
Histoplasma capsulatum [4]
  Activity: 11%
Histoplasma capsulatum [5]
  Activity: 5%
Mus musculus [6]
  Activity: Toxic

## COc1ccc(CSSCCCCS(=O)[O-])cc1.[Na+]
Histoplasma capsulatum [1]
  MIC: 20 µg/mL
Histoplasma capsulatum [10]
  Activity: 9%
Histoplasma capsulatum [3]
  Activity: -19%
Histoplasma capsulatum [4]
  Activity: -2%

## CCCCCCCCCCN1CCSSC1=S
Histoplasma capsulatum [1]
  MIC: > 10 µg/mL
Mus musculus [2]
  Activity: 0.1 g/kg

## COc1ccc(C(=S)SSc2ccc(C)cc2)cc1
Histoplasma capsulatum [1]
  MIC: 20 µg/mL (≈ 65.3 µM)
Histoplasma capsulatum [10]
  Activity: -2%
Histoplasma capsulatum [3]
  Activity: 7%
Histoplasma capsulatum [4]
  Activity: 2%

## CN(C)C(=S)SSc1ccc(Cl)cc1
Histoplasma capsulatum [1]
  MIC: 5 µg/mL (≈ 19 µM)
Histoplasma capsulatum [10]
  Activity: 11%
Histoplasma capsulatum [3]
  Activity: 13%
Histoplasma capsulatum [4]
  Activity: -14%
Candida albicans [11]
  Activity: Active
Candida albicans [12]
  Activity: inactive
Mus musculus [2]
  Activity: 1 g/kg

## C[C@@H]1[C@H](O)[C@@H](C)/C=C/C=C/C=C/C=C/C=C/C=C/C=C/[C@H](O[C@@H]2O[C@H](C)[C@@H](O)[C@H](N)[C@@H]2O)C[C@@H]2O[C@](O)(C[C@@H](O)C[C@@H](O)[C@H](O)CC[C@@H](O)C[C@@H](O)CC(=O)O[C@H]1C)C[C@H](O)[C@H]2C(=O)O [AMPHOTERICIN B]
Histoplasma capsulatum [1]
  MIC: 0.0625 µg/mL (≈ 0.0676 µM)
Histoplasma capsulatum [10]
  Activity: 70%
Histoplasma capsulatum [3]
  Activity: 58%

## Cc1ccc(SSC(=S)N2CCOCC2)cc1
Histoplasma capsulatum [1]
  MIC: 40 µg/mL (≈ 140 µM)
Histoplasma capsulatum [10]
  Activity: 9%
Histoplasma capsulatum [3]
  Activity: 0%
Histoplasma capsulatum [4]
  Activity: 5%

## S=C(SSC(=S)N1CCOCC1)N1CCOCC1
Histoplasma capsulatum [1]
  MIC: 40 µg/mL (≈ 123 µM)
Histoplasma capsulatum [3]
  Activity: 5%
Histoplasma capsulatum [4]
  Activity: 5%
Histoplasma capsulatum [5]
  Activity: 5%
Mus musculus [6]
  Activity: Toxic

## Cc1ccc(SSCCCCS(=O)[O-])cc1.[Na+]
Histoplasma capsulatum [1]
  MIC: 20 µg/mL
Histoplasma capsulatum [10]
  Activity: -21%
Histoplasma capsulatum [3]
  Activity: -6%
Histoplasma capsulatum [4]
  Activity: 15%

## CN(C)C(=S)SSc1ccccc1C(=O)O
Histoplasma capsulatum [1]
  MIC: < 1 µg/mL
Mus musculus [2]
  Activity: 0.1 g/kg

## Cc1ccc(SSCCN)cc1.Cl
Histoplasma capsulatum [1]
  MIC: > 20 µg/mL
Histoplasma capsulatum [10]
  Activity: 9%
Histoplasma capsulatum [3]
  Activity: 0%
Histoplasma capsulatum [4]
  Activity: 4%
